Measured values collected from several papers.
Each line is one published result; the experiments were not run side by side.
Target: Dual specificity tyrosine-phosphorylation-regulated kinase 1B (DYRK1B, Homo sapiens, UniProt Q9Y463)

Structure (SMILES)	test	setting	measurement	value
Cc1cc(NC(=O)c2cccc3cc(-c4cccc5[nH]nc(N)c45)ccc23)ccc1F	enzyme activity, inhibitor	0.1 µM	activity vs control	95%
COc1cc2ncnc(Nc3ccc(Oc4ccccc4)c(C)c3C)c2cc1OC	enzyme activity, inhibitor	1 µM	inhibition	1%
Cc1c(C(=O)O)cc(-c2ccc(C3CCNCC3)cc2)c2ccc(-c3ccc(C(F)(F)F)cc3)cc12	cell-free assay, competition with immobilised ligand	1 µM	remaining binding	74%
O=C(O)c1ccc2c(c1)nc(Nc1cccc(F)c1)c1ncncc12	enzyme activity, inhibitor, radiometric	1 µM	remaining activity	30%
O=C1NC(c2ccccn2)Sc2ccccc21 (stereo not drawn)	cell-free assay, competition with immobilised ligand	1 µM	remaining binding	100%
O=C(O)c1ccc2c(c1)nc(NCCc1cccc(Cl)c1)c1ncncc12	enzyme activity, inhibitor, radiometric	1 µM	remaining activity	114%
Cn1cnc(Br)c1C1=CN(c2ncnc3[nH]cnc23)CCS1	enzyme activity, inhibitor, radiometric	2 µM	inhibition	100%
O=C(CSc1nc2nccnc2c(=O)n1CCc1ccccc1)Nc1nccs1	enzyme activity, inhibitor	10 µM	inhibition	-3%
CC(=O)N1CCC(c2ccc(C(=O)NC(=N)N)cc2C(F)(F)F)CC1	cell-free assay, competition with immobilised ligand	1 µM	remaining binding	45%
COc1cccc(CCNc2nc3cc(C(=O)O)ccc3c3cnccc23)c1	enzyme activity, inhibitor, radiometric	1 µM	remaining activity	123%
C[C@@H](c1cccc(C#N)c1)n1cc(Cl)cc(C(N)=O)c1=N	cell-free assay, competition with immobilised ligand	1 µM	remaining binding	37%
Cc1sc(C(=O)NC2COC2)cc1-n1cc(NC(=O)Nc2c(F)cccc2Cl)cn1	enzyme activity, inhibitor	10 µM	remaining activity	105%
CCC(=N\O)/C(C)=C/c1ccc(F)cc1	cell-free assay, competition with immobilised ligand	1 µM	remaining binding	57%
O=C(O)c1ccc2c(c1)nc(NCc1ccccc1)c1ncncc12	enzyme activity, inhibitor, radiometric	1 µM	remaining activity	124%
Cn1cncc1C1=CN(c2ncnc3[nH]cnc23)CCS1	enzyme activity, inhibitor, radiometric	2 µM	inhibition	95.3%
